Measurements from ChEMBL document CHEMBL1149127, “Synthesis and antitubulin activity of N1- and N4-substituted 3,5-dinitro sulfanilamides against African trypanosomes and Leishmania” (J Med Chem, 2004).

Assays:
Trypanosoma brucei = test: microbe, parasite or virus in culture; format: functional, organism-based
PC-3 = test: In vitro cytotoxicity against mouse PC3 prostate cancer cell line.; format: functional, cell-based; conditions: Homo sapiens
Tubulin (Sus scrofa) = Tubulin (Sus scrofa) (UniProt P02554+P02550); test: Inhibition of porcine brain tubulin assembly at 40 uM
Chain of Tubulin (Sus scrofa) (P02550 whole entry, looked up): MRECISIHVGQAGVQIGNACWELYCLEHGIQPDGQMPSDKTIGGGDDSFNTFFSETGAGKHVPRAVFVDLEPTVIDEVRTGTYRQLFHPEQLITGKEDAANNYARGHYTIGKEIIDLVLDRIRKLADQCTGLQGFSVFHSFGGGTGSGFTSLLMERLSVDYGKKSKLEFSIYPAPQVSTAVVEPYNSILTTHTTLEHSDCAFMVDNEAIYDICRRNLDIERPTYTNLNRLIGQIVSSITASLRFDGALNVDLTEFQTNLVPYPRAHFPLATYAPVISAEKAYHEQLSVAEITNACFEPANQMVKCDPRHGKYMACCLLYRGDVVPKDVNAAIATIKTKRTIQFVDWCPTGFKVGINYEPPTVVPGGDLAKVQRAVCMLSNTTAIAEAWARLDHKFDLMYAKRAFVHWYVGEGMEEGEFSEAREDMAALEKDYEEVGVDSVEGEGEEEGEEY
Chain of Tubulin (Sus scrofa) (P02554 whole entry, looked up): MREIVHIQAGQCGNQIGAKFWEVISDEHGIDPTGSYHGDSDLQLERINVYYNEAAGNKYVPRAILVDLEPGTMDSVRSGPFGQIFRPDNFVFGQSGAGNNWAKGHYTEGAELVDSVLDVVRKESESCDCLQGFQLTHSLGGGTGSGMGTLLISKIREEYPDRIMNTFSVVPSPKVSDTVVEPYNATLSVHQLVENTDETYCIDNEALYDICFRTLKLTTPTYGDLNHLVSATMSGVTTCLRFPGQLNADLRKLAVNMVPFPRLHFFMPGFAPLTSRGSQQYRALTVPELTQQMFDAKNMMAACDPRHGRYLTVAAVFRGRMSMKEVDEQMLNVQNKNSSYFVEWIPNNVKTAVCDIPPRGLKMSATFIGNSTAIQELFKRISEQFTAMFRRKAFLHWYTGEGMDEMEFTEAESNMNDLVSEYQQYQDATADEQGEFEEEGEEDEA
Method in brief: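 Porcine brain tubulin purified by DEAE-Sepharose and a warm assembly cycle. Compound at 40 µM added in 100% DMSO. Assembly started on ice with cold GTP in water. Turbidity read at 351 nm while warming to 37 °C. Percent inhibition determined.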

Leishmania donovani [1] = test: Inhibition percentage of Leishmanial tubulin assembly at a concentration of 10 uM.
Method in brief: (§1)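 Leishmanial tubulin turbidity assay. Compounds added in 50% DMSO. Assembly started on ice by adding cold GTP in 25% DMSO. Turbidity followed at 351 nm while warming to 30 °C. Single-concentration tests run at 10 µM.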

J774 = test: In vitro cytotoxicity against mouse J774 macrophages.; format: functional, cell-based
Leishmania donovani [2] = test: Inhibitory concentration against Leishmania donovani axenic amastigotes was determined in vitro; format: functional, organism-based
Mus musculus [3] = test: Average survival time for mice infected with Trypanosoma brucei ST1B 795 when treated with 20 mg/kg administered intraperitoneally; format: functional; conditions: route intraperitoneal
Method in brief: (§2)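 Female NMRI mice (20-25 g) were infected ip with 10⁴ T. b. brucei STIB 795 bloodstream forms and randomly assigned to groups of four. Starting 4 days after infection, 20 mg/kg was given ip for 4 consecutive days. Vehicle was DMSO diluted with water, with final DMSO below 10%. Day of death was recorded for each mouse.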

Mus musculus [4] = test: Tested against Trypanosoma brucei strain ST1B 795 in mice as cured to tested at 20 mg/kg/day administered intraperitoneally; 0/4; format: functional; conditions: route intraperitoneal
[5] = Inhibition of Leishmanial tubulin assembly; parameters: species or system Leishmania donovani
Method in brief: as §1

[6] = Tested for toxicity against mice by intraperitoneal administration; No signs of toxicity; conditions: mouse, in vivo, ip
Mus musculus [7] = test: Average survival time for mice infected with Trypanosoma brucei ST1B 795 when treated with 20 mg/kg administered i.p.; format: functional; conditions: route intraperitoneal
Method in brief: as §2

[8] = system: Tubulin (Leishmania donovani); test: Inhibition percentage of Leishmanial tubulin assembly at a concentration of 10 uM

SMILES | IC50 (Trypanosoma brucei) [µM] | IC50 (PC-3) [µM] | inhibition (Tubulin (Sus scrofa)) [%] | inhibition (Leishmania donovani [1]) [%] | IC50 (J774) [µM] | IC50 (Leishmania donovani [2]) [µM] | other results
CCCN(CCC)c1c([N+](=O)[O-])cc(S(=O)(=O)Nc2cccc(C)c2)cc1[N+](=O)[O-] | 1.9 | 25 | < 20 | < 20 | 16 | 23 | 
CCCN(CCC)c1c([N+](=O)[O-])cc(S(=O)(=O)Nc2ccccn2)cc1[N+](=O)[O-] | 9.2 |  |  |  | 45 | 60 | 
CCCN(CCC)c1c([N+](=O)[O-])cc(S(=O)(=O)N2CCCC2)cc1[N+](=O)[O-] | 6.5 |  |  |  |  | 47 | 
CCCN(CCC)c1c([N+](=O)[O-])cc(S(=O)(=O)NCC)cc1[N+](=O)[O-] | 5.4 |  |  |  |  | > 100 | 
CCCNS(=O)(=O)c1cc([N+](=O)[O-])c(N(CCC)CCC)c([N+](=O)[O-])c1 | 8.9 |  |  | < 20 |  | 54 | 
CCCN(CCC)c1c([N+](=O)[O-])cc(S(=O)(=O)N(CC)CC)cc1[N+](=O)[O-] | 8.3 |  |  |  |  | 27 | 
CCN(CC)c1c([N+](=O)[O-])cc(S(=O)(=O)Nc2ccccc2)cc1[N+](=O)[O-] | 2.8 | 56 | < 20 | < 20 | 48 | 11 | 
CCCCCNS(=O)(=O)c1cc([N+](=O)[O-])c(N(CCC)CCC)c([N+](=O)[O-])c1 | 17 |  |  |  |  | 43 | 
CCCCNS(=O)(=O)c1cc([N+](=O)[O-])c(N(CCC)CCC)c([N+](=O)[O-])c1 | 12 |  | < 20 |  |  | 50 | 
CCCCN(CCCC)c1c([N+](=O)[O-])cc(S(=O)(=O)Nc2ccccc2)cc1[N+](=O)[O-] | 0.12 | 13 | < 20 | 104 | 12 | 2.6 | Survival (Mus musculus [3]): 8 days; Activity (Mus musculus [4]): 0; IC50 [5]: 6.9 µM; Dose [6]: 20 mg/kg
CCCN(CCC)c1c([N+](=O)[O-])cc(S(=O)(=O)N(C)c2ccccc2)cc1[N+](=O)[O-] | 1 | > 100 |  | < 20 | 11 | 21 | 
CCCN(CCC)c1c([N+](=O)[O-])cc(S(=O)(=O)Nc2ccc(C)cc2)cc1[N+](=O)[O-] | 13 | 21 | < 20 | < 20 | 11 | 32 | 
CCCN(CCC)c1c([N+](=O)[O-])cc(S(=O)(=O)NC2CC2)cc1[N+](=O)[O-] | 3.4 |  |  |  |  | 43 | 
CCCN(CCC)c1c([N+](=O)[O-])cc(S(=O)(=O)NC(C)C)cc1[N+](=O)[O-] | 4.1 |  |  |  |  | > 100 | 
CCCN(CCC)c1c([N+](=O)[O-])cc(S(=O)(=O)N2CCOCC2)cc1[N+](=O)[O-] | > 100 |  |  |  |  | > 100 | 
CCCN(CCC)c1c([N+](=O)[O-])cc(S(=O)(=O)Nc2cccc(OC)c2)cc1[N+](=O)[O-] | 1.3 | 36 | < 20 | 39 | 25 | 8.1 | 
CCCN(CCC)c1c([N+](=O)[O-])cc(S(=O)(=O)Nc2ccc(Cl)cc2)cc1[N+](=O)[O-] | 13 | 16 | < 20 | < 20 | 10 | 13 | 

SMILES | IC50 (Trypanosoma brucei) [µM] | IC50 (PC-3) [µM] | inhibition (Tubulin (Sus scrofa)) [%] | inhibition (Leishmania donovani [1]) [%] | IC50 (J774) [µM] | IC50 (Leishmania donovani [2]) [µM] | other results
CCCN(CCC)c1c([N+](=O)[O-])cc(S(N)(=O)=O)cc1[N+](=O)[O-] [ORYZALIN] | 12 | 56 |  |  | 44 | 65 | 
N=C(N)c1ccc(OCCCCCOc2ccc(C(=N)N)cc2)cc1 [PENTAMIDINE] | 0.013 |  |  |  |  |  | 
CCCCCCN(CCCCCC)S(=O)(=O)c1cc([N+](=O)[O-])c(N(CCC)CCC)c([N+](=O)[O-])c1 | > 50 |  |  |  |  | > 100 | 
CCCN(CCC)c1c([N+](=O)[O-])cc(S(=O)(=O)Nc2ccc(OC)cc2)cc1[N+](=O)[O-] | 19 | 31 | < 20 | < 20 | 15 | 32 | Activity (Mus musculus [4]): 0; Dose [6]: No signs of toxicity
CCCCCCNS(=O)(=O)c1cc([N+](=O)[O-])c(N(CCC)CCC)c([N+](=O)[O-])c1 | 15 |  |  |  |  | 26 | 
CCCN(CCC)c1c([N+](=O)[O-])cc(S(=O)(=O)N(c2ccccc2)c2ccccc2)cc1[N+](=O)[O-] | 7 | > 100 |  |  | > 100 | > 100 | 
COc1cc2cc(c1Cl)N(C)C(=O)C[C@H](OC(=O)C(C)C)[C@]1(C)O[C@@H]1[C@H](C)[C@@H]1C[C@@](O)(NC(=O)O1)[C@H](OC)/C=C/C=C(\C)C2 [ANSAMITOCIN P3] |  | 6e-05 |  |  | 0.00047 |  | 
CCCN(CCC)c1c([N+](=O)[O-])cc(S(=O)(=O)Nc2ccccc2)cc1[N+](=O)[O-] | 0.41 | 31 | 14 | 89 | 28 | 5 | Survival (Mus musculus [7]): 8 days; Activity (Mus musculus [4]): 0; IC50 [5]: 6.7 µM; Dose [6]: 20 mg/kg
CCCN(CCC)c1c([N+](=O)[O-])cc(S(=O)(=O)N(C)C)cc1[N+](=O)[O-] | 5.8 |  |  |  |  | > 100 | 
CCCN(CCC)c1c([N+](=O)[O-])cc(S(=O)(=O)Nc2ccc(Cl)c(Cl)c2)cc1[N+](=O)[O-] | 7.9 | 15 | < 20 | < 20 | 7.2 | 5 | 
Cc1ccc(C(=O)Nc2ccc(S(=O)(=O)O)c3cc(S(=O)(=O)O)cc(S(=O)(=O)O)c23)cc1NC(=O)c1cccc(NC(=O)Nc2cccc(C(=O)Nc3cc(C(=O)Nc4ccc(S(=O)(=O)O)c5cc(S(=O)(=O)O)cc(S(=O)(=O)O)c45)ccc3C)c2)c1 [SURAMIN] | 0.21 |  |  |  |  |  | 
CCCN(CCC)c1c([N+](=O)[O-])cc(S(=O)(=O)Nc2cc(Cl)cc(Cl)c2)cc1[N+](=O)[O-] | 8 | 11 | < 20 | 102 | 5.1 | 3.7 | IC50 [5]: 5.8 µM
CCCN(CCC)c1c([N+](=O)[O-])cc(S(=O)(=O)N(CCC)CCC)cc1[N+](=O)[O-] | 17 |  |  |  |  | 55 | 
CCCN(CCC)c1c([N+](=O)[O-])cc(S(=O)(=O)NC)cc1[N+](=O)[O-] | 5.3 |  | < 20 | < 20 |  | > 100 | 
CCCCN(CCCC)S(=O)(=O)c1cc([N+](=O)[O-])c(N(CCC)CCC)c([N+](=O)[O-])c1 | 38 |  |  |  |  | 48 | 
CCCN(CCC)c1c([N+](=O)[O-])cc(S(=O)(=O)Nc2cccc(Cl)c2)cc1[N+](=O)[O-] | 2.1 | 18 | < 20 | 57 | 8.7 | 5.5 | 
CCCN(CCC)c1c([N+](=O)[O-])cc(S(=O)(=O)NC2CCCC2)cc1[N+](=O)[O-] | 11 |  |  |  |  | 50 | Activity (Mus musculus [4]): 0; inhibition [8]: < 20%; Dose [6]: No signs of toxicity
